The test system of data set [1] is Human immunodeficiency virus 1. Nature of the data set: Antiviral activity against HIV1 NL4.3 infected in human MT4 cells assessed as reduction in virus-induced cytopathic effect preincubated for 30 mins followed by viral infection and measured after 5 days by MTS assay. The class given is functional, organism-based. The conditions noted are these: Human immunodeficiency virus 1, NL4.3, MT4.

A short description of data set [2]: Cytotoxicity against human MT4 cells assessed as reduction in cell viability measured after 5 days by MTS/PES assay. In kind it is cell-based. The gist of the method:
(§1)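 MT-4 cells (RPMI-1640, 10% FCS, 1% L-glutamine) pre-incubated 30 min at 37 °C with compound, then infected with HIV-1 NL4.3 or HIV-2 ROD according to stock TCID50. After 5 days, CPE scored microscopically and viability read by MTS/PES at A490 to derive EC50; cytotoxicity measured by MTS/PES at 5 days in the same cells. SI = CC50/EC50. Mean ± S.D. of at least 3 experiments.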

The subject of the next data set is Enterovirus A71. Nature of the data set: Antiviral activity against Enterovirus A 71 BrCr infected in human RD cells assessed as reduction in virus-induced cytopathic effect preincubated for 1 day followed by viral infection and measured after 3 days by MTS/PMS method. In kind it is functional, organism-based. The conditions noted are these: strain BRCR. The gist of the method: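 RD cells seeded in 96-well plates; next day serial compound dilutions plus virus at low MOI added. Incubation at 37 °C, 5% CO₂ until full CPE in untreated infected controls (3 days). Viability read by MTS/PMS; EC50 as 50% inhibition of virus-induced death from dose-response curves. CC50 from uninfected treated cells in the same setup; SI = CC50/EC50.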

Data set [3] relates to Human immunodeficiency virus 2. Nature of the data set: Antiviral activity against HIV-2 ROD infected in human MT4 cells assessed as reduction in virus-induced cytopathic effect preincubated for 30 mins followed by viral infection and measured after 5 days by MTS assay. The settings on record: Human immunodeficiency virus 2, ISOLATE ROD.
Data set [4] can be described thus: Selectivity index, ratio of CC50 for human MT4 cells to EC50 for HIV1 NL4.3 infected in human MT4 cells. The class given is toxicity, cell-based. The conditions noted are these: read-out: Ratio CC50/EC50. The gist of the method:
as §1

The nature of data set [5]: Selectivity index, ratio of CC50 for human MT4 cells to EC50 for HIV-1 NL4.3 infected in human MT4 cells.
A short description of data set [6]: Selectivity index, ratio of CC50 for human RD cells to EC50 for Enterovirus A71 BrCr infected in human RD cells. The class given is toxicity, cell-based. The settings on record: read-out: Ratio CC50/EC50. The gist of the method: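 RD cells seeded in 96-well plates; next day serial compound dilutions plus virus at low MOI added. Incubation at 37 °C, 5% CO₂ until full CPE in untreated infected controls (3 days). CC50 from uninfected treated cells in the same setup; SI = CC50/EC50.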

Molecules are shown by their SMILES.

Turning to `O=C(CCOCC(COCCC(=O)NC(Cc1cn(Cc2ccc(C(=O)O)cc2)c2ccccc12)C(=O)O)(COCCC(=O)NC(Cc1cn(Cc2ccc(C(=O)O)cc2)c2ccccc12)C(=O)O)COCCC(=O)NC(Cc1cn(Cc2ccc(C(=O)O)cc2)c2ccccc12)C(=O)O)NC(Cc1cn(Cc2ccc(C(=O)O)cc2)c2ccccc12)C(=O)O` (stereo unspecified), the EC50 (usually the concentration needed to bring the measured effect to its halfway point) is more than 76 µM in data set [1], more than 19.5 µM with Enterovirus A71 and more than 76 µM in data set [3]. Besides, in data set [2], the CC50 (commonly the concentration that lowers cell viability or growth by half) at 120 h is 76 µM.

Consider `O=C(CCC(CCC(=O)NC(Cc1c(-c2ccccc2F)[nH]c2ccccc12)C(=O)O)(CCC(=O)NC(Cc1c(-c2ccccc2F)[nH]c2ccccc12)C(=O)O)[N+](=O)[O-])NC(Cc1c(-c2ccccc2F)[nH]c2ccccc12)C(=O)O` (stereo unspecified), for which the EC50 in data set [1] is 35 µM; with Enterovirus A71, more than 89.4 µM; in data set [3], more than 100 µM. Besides, the CC50 at 120 h in data set [2] is more than 100 µM. The selectivity ratio in data set [4] and in data set [5] was more than 3 throughout.

`O=C(CCC(CCC(=O)NC(Cc1cn(Cc2ccc(C(=O)O)cc2)c2ccccc12)C(=O)O)(CCC(=O)NC(Cc1cn(Cc2ccc(C(=O)O)cc2)c2ccccc12)C(=O)O)[N+](=O)[O-])NC(Cc1cn(Cc2ccc(C(=O)O)cc2)c2ccccc12)C(=O)O` (stereo unspecified): the EC50 was 41 µM in data set [1] and 47 µM in data set [3]. The CC50 at 120 h in data set [2] is more than 100 µM. Also, the selectivity ratio in data set [4] and in data set [5] was more than 2.4 in each case.

Regarding `O=C(CCOCC(COCCC(=O)NC(Cc1c(-c2ccc(C(=O)O)cc2)[nH]c2ccccc12)C(=O)O)(COCCC(=O)NC(Cc1c(-c2ccc(C(=O)O)cc2)[nH]c2ccccc12)C(=O)O)COCCC(=O)NC(Cc1c(-c2ccc(C(=O)O)cc2)[nH]c2ccccc12)C(=O)O)NC(Cc1c(-c2ccc(C(=O)O)cc2)[nH]c2ccccc12)C(=O)O` (stereo unspecified), the EC50 in data set [1] amounted to 0.73 µM; in the data set on Enterovirus A71, 0.37 µM; in data set [3], 0.75 µM. The CC50 at 120 h in data set [2] was more than 100 µM. Further, the selectivity ratio in data set [4] is more than 137; in data set [6], 161; in data set [5], more than 137. In addition, in the data set with Enterovirus A71, the EC90 – broadly, the point of the concentration-response curve where the effect stands at 90% – stood at 0.63 µM.

As for `O=C(CCC(CCC(=O)NC(Cc1cn(Cc2ccc(F)cc2)c2ccccc12)C(=O)O)(CCC(=O)NC(Cc1cn(Cc2ccc(F)cc2)c2ccccc12)C(=O)O)[N+](=O)[O-])NC(Cc1cn(Cc2ccc(F)cc2)c2ccccc12)C(=O)O` (stereo unspecified), the concentration giving a half-maximal response (EC50) in data set [1] was 43 µM; in data set [3], 34 µM. The CC50 at 120 h in data set [2] is more than 100 µM. Further, the selectivity ratio in data set [4] and in data set [5] was more than 2.3 each time.

As for `O=C(CCC(CCC(=O)NC(Cc1c(-c2ccc(C(=O)O)cc2)[nH]c2ccccc12)C(=O)O)(CCC(=O)NC(Cc1c(-c2ccc(C(=O)O)cc2)[nH]c2ccccc12)C(=O)O)[N+](=O)[O-])NC(Cc1c(-c2ccc(C(=O)O)cc2)[nH]c2ccccc12)C(=O)O` (stereo unspecified), the EC50 in data set [1] is 2.4 µM; in the data set with Enterovirus A71 it was 12.2 µM; in data set [3], more than 71 µM. Besides, in data set [2], the CC50 at 120 h amounted to 71 µM. Moreover, the selectivity ratio in data set [4] and in data set [5] was 29.6 in each case.

For the compound `O=C(CCC(CCC(=O)NC(Cc1c(-c2ccccc2)[nH]c2ccccc12)C(=O)O)(CCC(=O)NC(Cc1c(-c2ccccc2)[nH]c2ccccc12)C(=O)O)[N+](=O)[O-])NC(Cc1c(-c2ccccc2)[nH]c2ccccc12)C(=O)O` (stereo unspecified), the results for the EC50 (in data set [1]; in the data set with Enterovirus A71; in data set [3]) were 19 µM, more than 100 µM and more than 83 µM, respectively. Further, in data set [2], the CC50 at 120 h was 83 µM. The selectivity ratio in data set [4] and in data set [5] was 4.4 each time.

Take `O=C(CCOCC(COCCC(=O)NC(Cc1c[nH]c2ccccc12)C(=O)O)(COCCC(=O)NC(Cc1c[nH]c2ccccc12)C(=O)O)COCCC(=O)NC(Cc1c[nH]c2ccccc12)C(=O)O)NC(Cc1c[nH]c2ccccc12)C(=O)O` (stereo unspecified): the EC50 is more than 250 µM in data set [1], more than 100 µM in the data set on Enterovirus A71 and more than 250 µM in data set [3]. Besides, the CC50 at 120 h in data set [2] is more than 250 µM.

On to `O=C(CCC(CCC(=O)NC(Cc1c(-c2ccc(C(F)(F)F)cc2)[nH]c2ccccc12)C(=O)O)(CCC(=O)NC(Cc1c(-c2ccc(C(F)(F)F)cc2)[nH]c2ccccc12)C(=O)O)[N+](=O)[O-])NC(Cc1c(-c2ccc(C(F)(F)F)cc2)[nH]c2ccccc12)C(=O)O` (stereo unspecified), for which the EC50 is 26 µM in data set [1], more than 78.9 µM in the data set on Enterovirus A71 and 68 µM in data set [3]. The half-maximal cytotoxic concentration (CC50) at 120 h in data set [2] is more than 100 µM. Besides, the selectivity ratio in data set [4] and in data set [5] was more than 4 in each case.

As to `CN[C@@H]1[C@H](O[C@@H]2OC[C@@H](O)[C@H](O)[C@H]2O)[C@@H](O)[C@H](O[C@H]2c3cc(C)c(C(=O)N[C@H](C)C(=O)O)c(O)c3-c3c(cc4c(c3O)C(=O)c3cc(OC)cc(O)c3C4=O)[C@@H]2O)O[C@@H]1C` [PRADIMICIN A], the EC50 in data set [1] was 3.3 µM. In addition, the cytotoxic concentration (CC50) at 120 h in data set [2] was more than 100 µM. Also, the selectivity ratio in data set [4] and in data set [5] was more than 30.3 throughout.

As for `O=C(CCC(CCC(=O)NC(Cc1c(-c2ccc([N+](=O)[O-])cc2)[nH]c2ccccc12)C(=O)O)(CCC(=O)NC(Cc1c(-c2ccc([N+](=O)[O-])cc2)[nH]c2ccccc12)C(=O)O)[N+](=O)[O-])NC(Cc1c(-c2ccc([N+](=O)[O-])cc2)[nH]c2ccccc12)C(=O)O` (stereo unspecified), the figures for the EC50 (in data set [1]; in the data set on Enterovirus A71; in data set [3]) were 41 µM, 28.8 µM and 43 µM, respectively. Moreover, the cytotoxic concentration (CC50) at 120 h in data set [2] was more than 100 µM. Also, the selectivity ratio in data set [4] and in data set [5] was more than 2 throughout. Moreover, the EC90 in the data set with Enterovirus A71 was 58.2 µM.

Consider `O=C(CCC(CCC(=O)NC(Cc1cn(Cc2ccccc2)c2ccccc12)C(=O)O)(CCC(=O)NC(Cc1cn(Cc2ccccc2)c2ccccc12)C(=O)O)[N+](=O)[O-])NC(Cc1cn(Cc2ccccc2)c2ccccc12)C(=O)O` (stereo unspecified), for which the EC50 in data set [1] was determined as 49 µM; in data set [3] it was 38 µM. Also, the CC50 at 120 h in data set [2] was more than 100 µM. For the same compound, the selectivity ratio in data set [4] and in data set [5] was more than 2 throughout.

On to `O=C(CCC(CCC(=O)NC(Cc1c[nH]c2ccccc12)C(=O)O)(CCC(=O)NC(Cc1c[nH]c2ccccc12)C(=O)O)[N+](=O)[O-])NC(Cc1c[nH]c2ccccc12)C(=O)O` (stereo unspecified), for which the results for the EC50 (in data set [1]; in the data set with Enterovirus A71; in data set [3]) were more than 100 µM, more than 120 µM and more than 100 µM, respectively. Besides, the CC50 at 120 h in data set [2] is more than 100 µM.

Consider `O=C(CCC(CCC(=O)NC(Cc1c(-c2ccc(Br)cc2)[nH]c2ccccc12)C(=O)O)(CCC(=O)NC(Cc1c(-c2ccc(Br)cc2)[nH]c2ccccc12)C(=O)O)[N+](=O)[O-])NC(Cc1c(-c2ccc(Br)cc2)[nH]c2ccccc12)C(=O)O` (stereo unspecified), for which the EC50 in data set [1] is more than 30 µM; with Enterovirus A71 it was 65.2 µM; in data set [3], more than 30 µM. Further, the CC50 at 120 h in data set [2] amounted to 30 µM.

`COc1ccc(-c2[nH]c3ccccc3c2CC(NC(=O)CCC(CCC(=O)NC(Cc2c(-c3ccc(OC)cc3)[nH]c3ccccc23)C(=O)O)(CCC(=O)NC(Cc2c(-c3ccc(OC)cc3)[nH]c3ccccc23)C(=O)O)[N+](=O)[O-])C(=O)O)cc1` (stereo unspecified): the EC50 in data set [1] was more than 9.3 µM; in the data set with Enterovirus A71 it was more than 86.6 µM; in data set [3], more than 9.3 µM. Further, the CC50 at 120 h in data set [2] was determined as 9.3 µM.

In the case of `O=C(CCC(CCC(=O)NC(Cc1c(-c2cccc(C(=O)O)c2)[nH]c2ccccc12)C(=O)O)(CCC(=O)NC(Cc1c(-c2cccc(C(=O)O)c2)[nH]c2ccccc12)C(=O)O)[N+](=O)[O-])NC(Cc1c(-c2cccc(C(=O)O)c2)[nH]c2ccccc12)C(=O)O` (stereo unspecified), the EC50 in data set [1] was 16 µM; with Enterovirus A71, 0.99 µM; in data set [3] it was 64 µM. For the same compound, in data set [2], the 50% cytotoxic concentration (CC50) at 120 h is more than 100 µM. Also, the selectivity ratio was more than 6 in data set [4], more than 73.4 in data set [6] and more than 6 in data set [5]. In addition, the EC90 in the data set with Enterovirus A71 worked out at 1.35 µM.

For the origin of these results see ChEMBL document CHEMBL4321868, “Scaffold Simplification Strategy Leads to a Novel Generation of Dual Human Immunodeficiency Virus and Enterovirus-A71 Entry Inhibitors” (J Med Chem, 2020).
